Sampled rows, rich in hits. Any-hit rate of the full collection: about 3.7%.
Dynein transport = dynein cargo transport inhibition; 220,000 tested, 0.47% active; 3617.4 mouse cells, GR-EGFP nuclear translocation imaging; test concentration mostly 20 µM; stimulated with dexamethasone, 1 µM; active compounds read low; z-score, hits read low; AID 1381;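 active = plate z-score of nuclear minus cytoplasmic receptor signal below a set negative limit, without overly bright fluorescence or cell loss, cut at about -3.5 in these data, passing the limit was not always enough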;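 also: z-score of nuclear minus cytoplasmic ring GR-EGFP intensity difference per well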
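Buffer or medium: tetracycline-free induction medium containing charcoal-stripped FBS / Reagent: dexamethasone agonist, 1.0 µM final, for 30 min / Technique: automated 10x imaging of fixed Hoechst-stained cells / Times: induction 48 h, compound 1 h, agonist 30 min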
Mdm2-MdmX inh = human Mdm2/MdmX binding inhibition | O15151+Q00987 | 330,000 tested, 3% active | SaOS-2 split-luciferase Mdm2/MdmX complementation, luminescence | inhibition, % at 8 µM;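 active = inhibition of at least 50% at 8 µM in the primary screen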
Beta2AR agonist = human beta-2 adrenergic receptor agonism by FAP; P07550; Am2.2-beta2AR cells, FAP receptor internalization, flow cytometry; response, % (test concentration not listed); 340,000 tested, 0.43% active; AID 504454;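 active = response above a set limit, near 3 SD of response in nonfluorescent compounds, cut at about 42% in these data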
Mdm2 ligase inh = blocks human Mdm2 ubiquitin ligase activity; Q00987; cell-based MDM2 ubiquitination luciferase reporter, 2 h; 0 = plate control, 100 = twice control, blank-subtracted; signal enhancement, % at 5 µM; 210,000 tested, 0.11% active; AID 1230;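 active = signal enhancement of 30% or more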;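 also: luminescence tracks abundance of the self-degrading MDM2-luciferase fusion protein; higher signal means inhibition of MDM2 E3 ligase activity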
Target sequence (Q00987 whole entry, looked up, the tested form may be a part): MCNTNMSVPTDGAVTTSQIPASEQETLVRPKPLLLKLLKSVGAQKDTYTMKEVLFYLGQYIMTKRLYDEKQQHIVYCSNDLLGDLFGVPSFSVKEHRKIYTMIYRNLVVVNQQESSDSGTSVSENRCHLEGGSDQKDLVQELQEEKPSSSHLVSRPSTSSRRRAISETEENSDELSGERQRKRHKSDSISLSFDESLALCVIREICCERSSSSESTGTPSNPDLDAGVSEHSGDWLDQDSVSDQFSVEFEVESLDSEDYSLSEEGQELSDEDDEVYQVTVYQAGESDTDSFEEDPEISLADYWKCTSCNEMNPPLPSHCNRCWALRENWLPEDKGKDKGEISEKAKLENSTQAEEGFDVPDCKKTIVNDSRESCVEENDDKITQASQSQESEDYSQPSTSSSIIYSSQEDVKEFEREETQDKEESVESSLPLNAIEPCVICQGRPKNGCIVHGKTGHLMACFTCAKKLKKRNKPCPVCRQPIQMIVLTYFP
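Test system: stable mammalian line carrying autodegrading MDM2–luciferase fusion reporter; quantity: 2000 cells in each well; times: 4 h cell settling then 2 h compound exposure, 37 °C; detection: luminescence with SteadyLite reagent, 15 min at room temperature; evaluation: percent signal gain over controls, blank-subtracted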
XBP1 UPR activ = activators of adaptive arm of unfolded protein response (XBP1); activation, % at 20 µM; 330,000 tested, 0.33% active; CHO-XBP1 luciferase reporter, IRE1-XBP1 UPR activation, luminescence; percent of tunicamycin response, DMSO as zero;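 active = versus positive control, 20 µM dose yields 30% or more activation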;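 also: 100% = tunicamycin at 10 µg/mL and 0% = DMSO only wells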
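Test system: CHO-XBP1 luciferase reporter cells | Buffer or medium: Serum-containing F12 medium, 10% FBS | Schedule: 6 h compound exposure at 37 °C, 5% CO2 | Detection: Steady-Glo luciferase glow luminescence, 10 min after reagent addition | Read-out basis: Activation, % of tunicamycin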
CHOP UPR activ = apoptotic UPR (CHOP) activation; CHO-CHOP luciferase reporter, luminescence; percent of tunicamycin response over DMSO baseline; activation, % at 10 µM; 330,000 tested, 0.34% active;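 active = at 10 µM dose, activation of 40% or more, normalized to positive control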;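 also: 100% = tunicamycin at 10 µg/mL and 0% = DMSO alone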
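assay system = CHO CHOP reporter cells | amount = 500 CHO-CHOP cells per well | buffer or medium = F12 with 10% FBS | incubation = 16-18 h cell attachment, then 6 h compound exposure, 37 °C | detection = luminescence read with Steady-Glo | read-out = percent activation relative to tunicamycin control | controls = tunicamycin high control, DMSO low control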
Mdm2-MdmX conf = confirmation of human Mdm2/MdmX interaction inhibitors | shares compounds with Mdm2-MdmX inh | Mdm2-MdmX binding, luminescent assay | inhibition, % at 8 µM | 10,000 tested, 55% active | AID 489028; in the data active = inhibition above about 40%
FLuc counter = inhibits full-length luciferase, flagging false Mdm2/MdmX hits; inhibition, % at 8 µM; AID 504607; 6,200 tested, 77% active; shares compounds with Mdm2-MdmX inh; SaOS-2 full-length luciferase counterscreen, luminescence;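 active = mean inhibition at 8 µM reaching about 37%, which flags the compound as non-specific, limit read from the data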;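 also: p53-null SaOS-2 cells with luciferase driven by a doxycycline-inducible promoter; compound on cells about two nights before reading with doxycycline added after day one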
The depositor's hits bear a star; x = no result shown.

SMILES	Dynein transport	Mdm2-MdmX inh	Beta2AR agonist	Mdm2 ligase inh	XBP1 UPR activ	CHOP UPR activ	Mdm2-MdmX conf	others
CN1CCN(C(=O)c2ccc3c(c2)N(Cc2ccc(F)cc2)C(=O)c2ccccc2S3=O)CC1 (centres undefined)	x	1.1	7.5	x	2.1	-2.3	x
C=CCN1c2ccccc2[C@]23C[C@@H](C(=O)OC)N(C(=O)c4ccc(Br)cc4)C2=NC(C(=O)OC)=C(C(=O)OC)[C@H]13	1.36	95.8*	2.3	3.3	3.9	23.8	68.3*	FLuc counter=52.6*
Cc1cc(C)cc(NC(=O)Nc2ccc3c(c2)N(C)C(=O)CS3)c1	-1.19	45.9	17.8	-6.2	-4.0	0.3	x
C/C(=N\NC(=O)c1c(C)nc2ccccn12)c1ccc(O)cc1O	x	73.6*	-13.3	x	-1.9	-2.0	78.5*	FLuc counter=33.7
O=S(=O)(CC(CN1CCCCC1)N1CCCCC1)c1ccccc1 (centres undefined)	-0.763	72.2*	2.5	-6.5	-1.2	-0.8	65.5*	FLuc counter=17.1
Cc1cc(C)c(C)c(S(=O)(=O)N2CCC(C(=O)Nc3ccc(S(=O)(=O)N4CCOCC4)cc3)CC2)c1C	x	46.3	2.1	x	-3.8	3.8	x
CC(C)NC(=O)c1c(O)c2ccccc2[nH]c1=O	-1.4	83.7*	-16.4	1.0	1.7	5.1	83.3*	FLuc counter=46.2*
O=C(NC1CCCCC1)c1cc(S(=O)(=O)N2CCCC2)ccc1Cl	x	26.6	1.2	x	-0.6	1.0	x
O=C(Nc1c(F)cccc1F)c1cnc(N2CCN(c3ccccn3)CC2)c2ccccc12	-1.11	56.7*	-14.8	-25.0	3.6	1.0	32.2
O=C(CSc1nnc(NC(=O)c2c(F)cccc2F)s1)NC1CCCCC1	x	-27.6	-3.7	x	-6.2	1.5	x
Oc1c(I)cc(I)c2cccnc12	-0.473	92.5*	14.1	x	-3.8	0.2	71.8*	FLuc counter=39.4*
CCOC(=O)N1CCN(S(=O)(=O)c2ccc(C(=O)Nc3sc4c(c3C(=O)OC)CCN(C)C4)cc2)CC1	x	100.4*	-5.2	x	23.6	0.4	38.5
Cn1cnnc1Sc1cc(N2CCN(S(=O)(=O)c3ccccc3)CC2)ccc1[N+](=O)[O-]	1.07	-6.2	-11.3	-16.3	-0.3	-0.4	x
CC(C)n1cnc2c(Nc3cccc(Cl)c3)nc(NCCCO)nc21	0.315	72.9*	14.1	14.7	5.2	13.4	73.8*	FLuc counter=71.7*
CC(=O)Nc1nc(C)c(-c2csc(Nc3cccc(C(C)=O)c3)n2)s1	x	82.0*	24.2	x	2.4	1.2	45.6*	FLuc counter=41.1*
CCOC(=O)[C@@H]1[C@H]2COc3ccccc3[C@@H]2N2C(=O)N(c3ccc(OC)cc3)C(=O)[C@@]12C	x	14.8	-0.9	x	0.3	-0.1	x
O=C(Nc1nc(-c2ccccn2)cs1)c1ccc(S(=O)(=O)N2CCCCC2)cc1	-0.95	88.1*	x	x	2.1	3.6	89.5*	FLuc counter=15.8
Cc1cc(C)c(C(=O)NNC(=O)c2cccnc2)c(C)c1	x	1.2	3.0	x	-4.0	1.6	x
CCOC(=O)c1cnc(-n2nc(C)cc2C)nc1N(C)C	2.46	-12.1	-5.7	-7.0	-2.8	-0.1	x
O=C(Cc1ccccc1)N/N=C/c1cc(Br)cc(Br)c1O	x	59.4*	11.6	x	-2.5	-1.9	73.2*	FLuc counter=43.7*
O=C(CN1CCCC1)Nc1ccc(Oc2ccc(NC(=O)CN3CCCC3)cc2)cc1	-1.19	56.3*	14.2	-4.9	-1.6	2.3	52.9*	FLuc counter=58.0*
CCN1CCc2c(sc(NC(=O)c3ccc(S(=O)(=O)N4CCCC4)cc3)c2C(=O)NC)C1	x	82.8*	19.5	x	-2.2	2.6	21.9
